Laboratory results published in ChEMBL document CHEMBL1151848, “Aryl nucleoside H-phosphonates. Part 16: synthesis and anti-HIV-1 activity of di-aryl nucleoside phosphotriesters” (Bioorg Med Chem, 2009).

Tests used:
[1] = Chemical stability assessed as enzymatic hydrolysis half life in RPMI-1640 culture medium containing heat non-inactivated fetal bovine serum by HPLC analysis; type: physicochemical; conditions: cattle
Outline: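 Enzymatic hydrolysis by phosphoesterases was followed in RPMI-1640 containing heat non-inactivated FBS (RPMI/FBS 9:1, v/v).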

[2] = Chemical stability in RPMI-1640 culture medium at 2 uM up to 6 days by HPLC analysis; type: physicochemical; conditions: 144 h

SMILES	half-life [1]	Stability [2]
Cc1cn([C@H]2C[C@H](N=[N+]=[N-])[C@@H](COP(=O)(O)Oc3ccc(Cl)cc3)O2)c(=O)[nH]c1=O	5.5 h	Stable
O=c1ccn([C@H]2CC[C@@H](COP(=O)(O)Oc3ccncc3)O2)c(=O)[nH]1	23.6 h	Stable
Cc1ccc(OP(=O)(O)OC[C@H]2O[C@@H](n3cc(C)c(=O)[nH]c3=O)C[C@@H]2N=[N+]=[N-])cn1	28.9 h	Stable
Nc1ncnc2c1ncn2[C@H]1CC[C@@H](COP(=O)(O)Oc2ccccc2)O1	36.1 h	Stable
Cc1cn([C@H]2C[C@H](N=[N+]=[N-])[C@@H](COP(=O)(O)Oc3cncc(Cl)c3)O2)c(=O)[nH]c1=O	7.27 h	Stable
Cc1ncccc1OP(=O)(O)OC[C@H]1O[C@@H](n2cc(C)c(=O)[nH]c2=O)C[C@@H]1N=[N+]=[N-]	15.8 h	Stable
O=c1ccn([C@H]2CC[C@@H](COP(=O)(O)Oc3cccnc3)O2)c(=O)[nH]1	50.2 h	Stable
Nc1ncnc2c1ncn2[C@H]1CC[C@@H](COP(=O)(O)Oc2cccnc2)O1	64.2 h	Stable
Cc1cn([C@H]2C[C@H](N=[N+]=[N-])[C@@H](COP(=O)(O)Oc3ccccc3)O2)c(=O)[nH]c1=O	9.47 h	Stable
Cc1cn([C@H]2C[C@H](N=[N+]=[N-])[C@@H](COP(=O)(O)Oc3cccnc3Cl)O2)c(=O)[nH]c1=O	16.3 h	Stable
Cc1cn([C@H]2C[C@H](N=[N+]=[N-])[C@@H](COP(=O)(O)Oc3ccc(C#N)cc3)O2)c(=O)[nH]c1=O	7.08 h	Stable
Cc1cn([C@H]2C[C@H](N=[N+]=[N-])[C@@H](COP(=O)(O)Oc3ccncc3)O2)c(=O)[nH]c1=O	8.07 h	Stable
Cc1cn([C@H]2C[C@H](N=[N+]=[N-])[C@@H](COP(=O)(O)Oc3ccc(Br)cc3)O2)c(=O)[nH]c1=O	7.97 h	Stable
